Experiments:
[1] = molecular target: Calcium-dependent protein kinase 1 (Plasmodium falciparum) (UniProt P62344); experiment: Binding affinity to wild-type Plasmodium falciparum full length CDPK1 (M1 to S524 residues) expressed in mammalian expression system assessed as residual binding level at 1 uM by Kinomescan method relative to control
[2] = test system: Receptor-type tyrosine-protein kinase FLT3 (Homo sapiens), P36888 [D835V]; experiment: Binding affinity to human partial length FLT3 D835V mutant (V592 to Y969 residues) expressed in bacterial expression system assessed as residual binding level at 1 uM by Kinomescan method relative to control
How it was run: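 Kinome-wide selectivity panel run by the KINOMEscan method, with the test compound at a single concentration of 1 μM. Wild-type and mutant kinases were profiled in the same screen.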

[3] = molecular target: Wee1-like protein kinase 2 (Homo sapiens) (UniProt P0C1S8); experiment: Binding affinity to wild-type human partial length WEE2 (M204 to K492 residues) expressed in bacterial expression system assessed as residual binding level at 1 uM by Kinomescan method relative to control
[4] = molecular target: Tyrosine-protein kinase Lyn (Homo sapiens) (UniProt P07948); experiment: Binding affinity to wild-type human partial length LYN (C219 to Q511 residues) expressed in bacterial expression system assessed as residual binding level at 1 uM by Kinomescan method relative to control
Insulin receptor = Insulin receptor (Homo sapiens, UniProt P06213); experiment: Inhibition of recombinant His-tagged human InsR (1011 to 1382 residues) expressed in baculovirus expression system by Z-LYTE assay
[5] = molecular target: Calcium/calmodulin-dependent protein kinase type IV (Homo sapiens) (UniProt Q16566); experiment: Binding affinity to wild-type human partial length CAMK4 (A22 to A322 residues) expressed in bacterial expression system assessed as residual binding level at 1 uM by Kinomescan method relative to control
[6] = molecular target: Dual specificity mitogen-activated protein kinase kinase 5 (Homo sapiens) (UniProt Q13163); experiment: Binding affinity to wild-type human partial length MEK5 (L98 to P448 residues) expressed in mammalian expression system assessed as residual binding level at 1 uM by Kinomescan method relative to control
[7] = molecular target: Serine/threonine-protein kinase NIM1 (Homo sapiens) (UniProt Q8IY84); experiment: Binding affinity to wild-type human partial length NIM1 (Q44 to N355 residues) expressed in mammalian expression system assessed as residual binding level at 1 uM by Kinomescan method relative to control
[8] = molecular target: Serine/threonine-protein kinase LATS2 (Homo sapiens) (UniProt Q9NRM7); experiment: Binding affinity to wild-type human partial length LATS2 (Q641 to V1088 residues) expressed in mammalian expression system assessed as residual binding level at 1 uM by Kinomescan method relative to control
[9] = molecular target: Ankyrin repeat and protein kinase domain-containing protein 1 (Homo sapiens) (UniProt Q8NFD2); experiment: Binding affinity to wild-type human partial length ANKK1 (M1 to A305 residues) expressed in mammalian expression system assessed as residual binding level at 1 uM by Kinomescan method relative to control
[10] = Drug uptake in mouse plasma at 2 mg/kg, iv after 2 hrs; assay type: ADME, organism-based
[11] = molecular target: Serine/threonine-protein kinase PAK 6 (Homo sapiens) (UniProt Q9NQU5); experiment: Binding affinity to wild-type human partial length PAK6 (N298 to C681 residues) expressed in bacterial expression system assessed as residual binding level at 1 uM by Kinomescan method relative to control
[12] = molecular target: Mitogen-activated protein kinase 6 (Homo sapiens) (UniProt Q16659); experiment: Binding affinity to wild-type human partial length ERK3 (M1 to P413 residues) expressed in bacterial expression system assessed as residual binding level at 1 uM by Kinomescan method relative to control
[13] = molecular target: Aurora kinase C (Homo sapiens) (UniProt Q9UQB9); experiment: Binding affinity to wild-type human full length AURKC (M1 to S275 residues) expressed in bacterial expression system assessed as residual binding level at 1 uM by Kinomescan method relative to control
[14] = molecular target: Dual specificity protein kinase CLK3 (Homo sapiens) (UniProt P49761); experiment: Binding affinity to wild-type human full length CLK3 (M1 to R490 residues) expressed in bacterial expression system assessed as residual binding level at 1 uM by Kinomescan method relative to control
[15] = molecular target: Serine/threonine-protein kinase 24 (Homo sapiens) (UniProt Q9Y6E0); experiment: Binding affinity to wild-type human partial length MST3 (A30 to S311 residues) expressed in bacterial expression system assessed as residual binding level at 1 uM by Kinomescan method relative to control
[16] = molecular target: Interferon-induced, double-stranded RNA-activated protein kinase (Homo sapiens) (UniProt P19525); experiment: Binding affinity to wild-type human partial length PRKR (F247 to C551 residues) expressed in bacterial expression system assessed as residual binding level at 1 uM by Kinomescan method relative to control
[17] = molecular target: Phosphatidylinositol 3-kinase C2 domain-containing subunit gamma (Homo sapiens) (UniProt O75747); experiment: Binding affinity to wild-type human partial length PIK3C2G (M1 to I1446 residues) expressed in mammalian expression system assessed as residual binding level at 1 uM by Kinomescan method relative to control
[18] = molecular target: Mitogen-activated protein kinase kinase kinase 3 (Homo sapiens) (UniProt Q99759); experiment: Binding affinity to wild-type human partial length MAP3K3 (E320 to Y626 residues) expressed in mammalian expression system assessed as residual binding level at 1 uM by Kinomescan method relative to control
[19] = molecular target: Mitogen-activated protein kinase kinase kinase 14 (Homo sapiens) (UniProt Q99558); experiment: Binding affinity to wild-type human partial length NIK (L318 to P947 residues) expressed in mammalian expression system assessed as residual binding level at 1 uM by Kinomescan method relative to control
[20] = molecular target: Epidermal growth factor receptor (Homo sapiens) (UniProt P00533); experiment: Binding affinity to wild-type human partial length EGFR (R669 to V1011 residues) expressed in bacterial expression system assessed as residual binding level at 1 uM by Kinomescan method relative to control
[21] = molecular target: MAP kinase-activated protein kinase 5 (Homo sapiens) (UniProt Q8IW41); experiment: Binding affinity to wild-type human partial length MAPKAPK5 (M1 to D322 residues) expressed in mammalian expression system assessed as residual binding level at 1 uM by Kinomescan method relative to control
[22] = molecular target: Leukocyte tyrosine kinase receptor (Homo sapiens) (UniProt P29376); experiment: Binding affinity to wild-type human partial length LTK (P422 to S744 residues) expressed in bacterial expression system assessed as residual binding level at 1 uM by Kinomescan method relative to control
[23] = molecular target: MAP kinase-interacting serine/threonine-protein kinase 2 (Homo sapiens) (UniProt Q9HBH9); experiment: Binding affinity to wild-type human partial length MKNK2 (G63 to S388 residues) expressed in mammalian expression system assessed as residual binding level at 1 uM by Kinomescan method relative to control
[24] = molecular target: MAP/microtubule affinity-regulating kinase 4 (Homo sapiens) (UniProt Q96L34); experiment: Binding affinity to wild-type human partial length MARK4 (K29 to G340 residues) expressed in bacterial expression system assessed as residual binding level at 1 uM by Kinomescan method relative to control

Insulin receptor, sequence (P06213 28-758 limits assumed): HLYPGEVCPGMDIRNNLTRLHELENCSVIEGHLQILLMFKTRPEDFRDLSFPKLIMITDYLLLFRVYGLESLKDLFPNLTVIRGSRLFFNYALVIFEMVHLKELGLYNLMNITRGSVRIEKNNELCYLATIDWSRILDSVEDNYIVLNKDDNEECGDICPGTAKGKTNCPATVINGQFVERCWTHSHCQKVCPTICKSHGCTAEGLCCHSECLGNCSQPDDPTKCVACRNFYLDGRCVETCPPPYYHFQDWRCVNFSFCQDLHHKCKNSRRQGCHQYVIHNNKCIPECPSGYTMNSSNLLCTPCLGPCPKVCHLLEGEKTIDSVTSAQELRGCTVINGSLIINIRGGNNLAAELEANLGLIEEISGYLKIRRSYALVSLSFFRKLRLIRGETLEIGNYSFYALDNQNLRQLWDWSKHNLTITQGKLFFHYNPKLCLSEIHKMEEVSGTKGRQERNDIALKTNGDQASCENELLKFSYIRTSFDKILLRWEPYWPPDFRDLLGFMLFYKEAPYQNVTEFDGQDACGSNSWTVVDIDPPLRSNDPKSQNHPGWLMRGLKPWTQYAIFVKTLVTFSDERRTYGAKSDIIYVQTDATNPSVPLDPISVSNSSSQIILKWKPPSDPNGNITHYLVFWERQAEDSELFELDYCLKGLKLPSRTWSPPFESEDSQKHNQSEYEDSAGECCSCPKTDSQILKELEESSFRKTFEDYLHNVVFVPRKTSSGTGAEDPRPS
Insulin receptor, sequence (P06213 763-1382 limits assumed): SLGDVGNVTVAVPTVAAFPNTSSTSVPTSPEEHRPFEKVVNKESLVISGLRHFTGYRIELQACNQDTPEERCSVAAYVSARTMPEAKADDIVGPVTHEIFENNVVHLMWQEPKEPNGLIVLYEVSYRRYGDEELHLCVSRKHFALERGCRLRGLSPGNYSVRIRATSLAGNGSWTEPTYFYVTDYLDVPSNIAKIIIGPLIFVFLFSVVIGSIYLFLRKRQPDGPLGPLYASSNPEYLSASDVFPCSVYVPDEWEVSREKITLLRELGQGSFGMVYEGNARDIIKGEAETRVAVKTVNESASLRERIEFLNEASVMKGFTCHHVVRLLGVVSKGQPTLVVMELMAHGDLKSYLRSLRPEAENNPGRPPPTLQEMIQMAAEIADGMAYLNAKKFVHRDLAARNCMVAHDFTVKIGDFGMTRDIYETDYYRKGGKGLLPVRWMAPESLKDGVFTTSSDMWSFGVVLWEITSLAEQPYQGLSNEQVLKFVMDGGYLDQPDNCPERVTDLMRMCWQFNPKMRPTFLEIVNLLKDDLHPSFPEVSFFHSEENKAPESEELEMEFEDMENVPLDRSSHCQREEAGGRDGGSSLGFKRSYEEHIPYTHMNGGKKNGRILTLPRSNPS
Serine/threonine-protein kinase PAK 6 (Homo sapiens), sequence (Q9NQU5 whole entry, looked up, the tested form may be a part): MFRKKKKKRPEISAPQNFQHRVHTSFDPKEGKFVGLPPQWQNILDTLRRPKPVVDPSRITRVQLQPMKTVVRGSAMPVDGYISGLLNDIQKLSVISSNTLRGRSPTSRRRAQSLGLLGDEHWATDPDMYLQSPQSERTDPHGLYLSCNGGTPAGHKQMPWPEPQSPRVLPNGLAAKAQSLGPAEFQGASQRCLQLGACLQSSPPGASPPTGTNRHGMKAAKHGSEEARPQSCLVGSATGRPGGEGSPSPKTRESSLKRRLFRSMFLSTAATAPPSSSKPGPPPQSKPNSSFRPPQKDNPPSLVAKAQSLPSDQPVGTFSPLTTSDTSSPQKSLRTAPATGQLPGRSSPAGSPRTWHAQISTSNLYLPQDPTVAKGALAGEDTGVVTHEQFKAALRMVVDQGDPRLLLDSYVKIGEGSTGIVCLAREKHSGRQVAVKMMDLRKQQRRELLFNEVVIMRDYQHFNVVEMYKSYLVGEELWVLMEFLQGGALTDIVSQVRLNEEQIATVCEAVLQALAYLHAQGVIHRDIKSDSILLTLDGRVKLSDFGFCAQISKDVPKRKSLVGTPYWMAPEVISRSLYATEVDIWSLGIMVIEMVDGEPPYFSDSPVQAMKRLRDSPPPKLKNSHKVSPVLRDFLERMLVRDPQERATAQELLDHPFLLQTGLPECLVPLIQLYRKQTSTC
Calcium/calmodulin-dependent protein kinase type IV (Homo sapiens), sequence (Q16566 whole entry, the tested form may be a part): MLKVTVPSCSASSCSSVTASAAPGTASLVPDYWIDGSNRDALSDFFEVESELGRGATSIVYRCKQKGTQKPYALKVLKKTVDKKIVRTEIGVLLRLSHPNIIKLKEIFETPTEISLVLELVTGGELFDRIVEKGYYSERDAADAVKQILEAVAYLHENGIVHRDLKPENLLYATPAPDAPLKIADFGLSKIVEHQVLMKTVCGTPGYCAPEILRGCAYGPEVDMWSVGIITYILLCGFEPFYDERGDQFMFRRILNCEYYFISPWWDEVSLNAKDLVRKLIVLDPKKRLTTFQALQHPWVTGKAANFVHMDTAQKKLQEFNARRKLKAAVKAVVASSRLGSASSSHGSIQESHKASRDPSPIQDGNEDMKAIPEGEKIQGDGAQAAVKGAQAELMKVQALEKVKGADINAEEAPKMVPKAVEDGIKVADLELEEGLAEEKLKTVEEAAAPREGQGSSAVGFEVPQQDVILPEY
Calcium-dependent protein kinase 1 (Plasmodium falciparum), sequence (P62344 2-524 limits assumed): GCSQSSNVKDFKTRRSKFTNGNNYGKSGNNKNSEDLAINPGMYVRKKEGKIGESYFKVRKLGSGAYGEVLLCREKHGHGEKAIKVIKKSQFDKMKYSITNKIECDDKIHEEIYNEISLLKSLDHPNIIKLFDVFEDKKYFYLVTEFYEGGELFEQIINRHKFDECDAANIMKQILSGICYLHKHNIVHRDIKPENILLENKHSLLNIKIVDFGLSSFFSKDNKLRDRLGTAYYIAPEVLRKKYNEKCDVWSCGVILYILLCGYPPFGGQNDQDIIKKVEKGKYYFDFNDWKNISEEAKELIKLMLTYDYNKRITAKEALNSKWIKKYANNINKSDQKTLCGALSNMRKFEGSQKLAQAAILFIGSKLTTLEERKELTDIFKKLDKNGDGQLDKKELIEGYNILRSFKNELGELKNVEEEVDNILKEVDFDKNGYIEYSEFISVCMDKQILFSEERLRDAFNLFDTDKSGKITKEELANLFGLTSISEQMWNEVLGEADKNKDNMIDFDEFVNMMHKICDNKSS
Serine/threonine-protein kinase 24 (Homo sapiens), sequence (Q9Y6E0 whole entry, looked up, the tested form may be a part): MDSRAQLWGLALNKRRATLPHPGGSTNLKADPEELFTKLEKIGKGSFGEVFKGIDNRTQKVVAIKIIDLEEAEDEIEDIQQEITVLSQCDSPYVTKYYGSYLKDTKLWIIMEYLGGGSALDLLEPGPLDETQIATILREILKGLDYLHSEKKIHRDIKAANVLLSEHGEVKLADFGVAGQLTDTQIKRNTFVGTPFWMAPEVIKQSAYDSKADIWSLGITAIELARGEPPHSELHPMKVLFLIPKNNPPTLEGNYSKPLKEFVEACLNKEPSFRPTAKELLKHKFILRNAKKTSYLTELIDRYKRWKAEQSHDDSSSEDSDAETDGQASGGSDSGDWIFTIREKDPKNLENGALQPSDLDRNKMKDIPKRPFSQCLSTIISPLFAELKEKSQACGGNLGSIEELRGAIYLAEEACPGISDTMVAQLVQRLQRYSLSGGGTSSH
Leukocyte tyrosine kinase receptor (Homo sapiens), sequence (P29376 whole entry, the tested form may be a part): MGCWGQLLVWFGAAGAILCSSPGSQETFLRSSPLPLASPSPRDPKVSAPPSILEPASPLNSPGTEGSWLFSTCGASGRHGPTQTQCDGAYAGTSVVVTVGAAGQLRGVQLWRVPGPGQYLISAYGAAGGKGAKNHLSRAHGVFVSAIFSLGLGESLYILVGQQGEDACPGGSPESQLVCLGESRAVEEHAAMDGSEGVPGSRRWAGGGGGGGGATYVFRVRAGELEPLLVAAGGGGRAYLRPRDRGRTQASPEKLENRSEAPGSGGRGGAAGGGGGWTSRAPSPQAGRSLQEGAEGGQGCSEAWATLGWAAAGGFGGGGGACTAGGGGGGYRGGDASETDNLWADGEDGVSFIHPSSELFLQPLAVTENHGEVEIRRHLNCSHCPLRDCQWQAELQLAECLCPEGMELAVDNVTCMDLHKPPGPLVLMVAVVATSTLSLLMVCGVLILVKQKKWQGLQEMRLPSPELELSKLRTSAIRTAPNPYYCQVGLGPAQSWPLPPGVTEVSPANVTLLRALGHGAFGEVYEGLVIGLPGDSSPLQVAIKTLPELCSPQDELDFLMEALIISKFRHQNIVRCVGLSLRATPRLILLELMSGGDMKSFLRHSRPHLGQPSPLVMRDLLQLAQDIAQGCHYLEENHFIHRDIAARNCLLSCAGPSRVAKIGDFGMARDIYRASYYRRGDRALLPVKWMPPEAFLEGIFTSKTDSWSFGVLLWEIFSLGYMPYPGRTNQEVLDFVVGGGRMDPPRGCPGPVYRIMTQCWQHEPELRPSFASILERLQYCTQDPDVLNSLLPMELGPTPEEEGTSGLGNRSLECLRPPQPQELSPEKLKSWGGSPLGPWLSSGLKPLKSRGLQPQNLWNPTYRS
Tyrosine-protein kinase Lyn (Homo sapiens), sequence (P07948 2-512 limits assumed): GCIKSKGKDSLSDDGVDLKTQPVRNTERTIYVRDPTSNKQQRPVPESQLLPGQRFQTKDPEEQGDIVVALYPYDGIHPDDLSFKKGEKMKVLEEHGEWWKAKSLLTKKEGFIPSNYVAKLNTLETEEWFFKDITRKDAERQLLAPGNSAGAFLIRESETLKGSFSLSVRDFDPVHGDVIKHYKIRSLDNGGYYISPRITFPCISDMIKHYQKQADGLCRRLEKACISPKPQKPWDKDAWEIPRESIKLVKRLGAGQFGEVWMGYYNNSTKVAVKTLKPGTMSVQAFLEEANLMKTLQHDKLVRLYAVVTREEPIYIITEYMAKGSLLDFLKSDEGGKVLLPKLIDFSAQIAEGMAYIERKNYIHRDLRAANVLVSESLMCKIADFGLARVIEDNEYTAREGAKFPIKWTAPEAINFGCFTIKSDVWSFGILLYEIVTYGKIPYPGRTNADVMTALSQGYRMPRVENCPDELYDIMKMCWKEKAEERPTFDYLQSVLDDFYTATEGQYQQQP

C=CC(=O)Nc1cc(Nc2ncc(Cl)c(Nc3ccccc3S(=O)(=O)C(C)C)n2)c(OC)cc1N(C)CCN(C)C
Activity [1]: 93%
Activity [2]: 2.4%
Activity [3]: 93%
Activity [4]: 57%
IC50 (Insulin receptor): 8 nM
Activity [5]: 9.4%
Activity [6]: 28%
Activity [7]: 100%
Activity [8]: 74%
Activity [9]: 39%
concentration at 2 h [10]: 100 nM
Activity [11]: 96%
Activity [12]: 94%
Activity [13]: 8.2%
Activity [14]: 23%
Activity [15]: 39%
Activity [16]: 66%
Activity [17]: 69%
Activity [18]: 17%
Activity [19]: 91%
Activity [20]: 0%
Activity [21]: 100%
Activity [22]: 0%
Activity [23]: 26%
Activity [24]: 6%

From ChEMBL document CHEMBL4382192, “Discovery of a potent dual ALK and EGFR T790M inhibitor” (Eur J Med Chem, 2017)
